Data from ChEMBL document CHEMBL1687803, “Elevated linezolid resistance in clinical cfr-positive Staphylococcus aureus isolates is associated with co-occurring mutations in ribosomal protein L3” (2010).
≈ marks a conversion by molar mass, not a printed value.

What was measured:
Assay type in all cases: functional
[1] = tested on: Staphylococcus aureus; assay: Antibacterial activity against laboratory-derived Staphylococcus aureus isolate 29213-2 harboring ribosomal protein L3 Gly155Arg/Met169Leu mutant by broth microdilution method
Outline: (§1)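 MICs were measured by CLSI broth microdilution against the S. aureus ATCC 29213 parent or its isogenic L3 mutants. The mutants had been selected earlier in vitro with oxazolidinones. Oxazolidinones and comparator antibiotics were tested. L3 mutations use staphylococcal numbering.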

[2] = tested on: Staphylococcus aureus; assay: Antibacterial activity against clinical-derived Staphylococcus aureus isolate harboring ribosomal protein L3 deltaSer145/His146Tyr mutant by broth microdilution method
Outline: (§2)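 MICs were measured by broth microdilution following CLSI guidelines against clinical cfr-positive S. aureus isolates. Oxazolidinones and comparator antibiotics were tested. Extra ribosomal mutations were identified by sequencing 23S rRNA domain V of all alleles and the rplC and rplD genes.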

[3] = tested on: Staphylococcus aureus; assay: Antibacterial activity against laboratory-derived Staphylococcus aureus isolate 29213-1 harboring ribosomal protein L3 Gly155Arg mutant and cfr-containing p42262 by broth microdilution method
Outline: (§3)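 The S. aureus ATCC 29213 parent and its isogenic L3 mutants carried the cfr plasmid p42262, introduced by electroporation. The plasmid came from clinical strain 42262. MICs were then measured by CLSI broth microdilution against oxazolidinones and comparator antibiotics.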

[4] = tested on: Staphylococcus aureus; assay: Antibacterial activity against laboratory-derived Staphylococcus aureus isolate 29213-1 harboring ribosomal protein L3 Gly155Arg mutant by broth microdilution method; outline: as §1
[5] = tested on: Staphylococcus aureus; assay: Antibacterial activity against laboratory-derived Staphylococcus aureus isolate 29213-3 harboring ribosomal protein L3 deltaPhe127-His146 mutant and cfr-containing p42262 by broth microdilution method; outline: as §3
[6] = tested on: Staphylococcus aureus; assay: Antibacterial activity against laboratory-derived Staphylococcus aureus isolate 29213-3 harboring ribosomal protein L3 deltaPhe127-His146 mutant by broth microdilution method; outline: as §1
[7] = tested on: Staphylococcus aureus; assay: Antibacterial activity against clinical-derived Staphylococcus aureus isolate 42262 by broth microdilution method; outline: as §2
[8] = tested on: Staphylococcus aureus; assay: Antibacterial activity against clinical-derived Staphylococcus aureus isolate 51312 harboring ribosomal protein L3 deltaMet169-Gly174 mutant by broth microdilution method; outline: as §2
[9] = tested on: Staphylococcus aureus; assay: Antibacterial activity against laboratory-derived Staphylococcus aureus ATCC 29213 harboring cfr-containing p42262 by broth microdilution method; outline: as §3
[10] = tested on: Staphylococcus aureus; assay: Antibacterial activity against laboratory-derived Staphylococcus aureus ATCC 29213 by broth microdilution method; outline: as §1
[11] = tested on: Staphylococcus aureus; assay: Antibacterial activity against laboratory-derived Staphylococcus aureus isolate 29213-2 harboring ribosomal protein L3 Gly155Arg/Met169Leu mutant and cfr-containing p42262 by broth microdilution method; outline: as §3
[12] = tested on: Staphylococcus aureus; assay: Antibacterial activity against cfr positive Staphylococcus aureus clinical isolate by broth microdilution method
Outline: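 MICs against clinical cfr-positive S. aureus isolates (groups 1–3 plus an environmental strain), by CLSI broth microdilution. Non-isogenic ATCC 29213 served as a linezolid-susceptible control strain. Isolates were also characterised by sequencing 23S rRNA domain V (all alleles), rplC (L3) and rplD (L4).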

[13] = tested on: Staphylococcus aureus; assay: Antibacterial activity against laboratory-generated cfr-transformed Staphylococcus aureus by broth microdilution method
Outline: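 Isogenic panel in the S. aureus ATCC 29213 background: wild-type parent and three laboratory-selected L3 mutants, each electroporated with cfr plasmid p42262 from clinical strain 42262. MICs were read by CLSI broth microdilution.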

Row | Structure (SMILES) | MIC [1] [µg/mL] | MIC [2] [µg/mL] | MIC [3] [µg/mL] | MIC [4] [µg/mL] | MIC [5] [µg/mL] | MIC [6] [µg/mL] | MIC [7] [µg/mL] | MIC [8] [µg/mL] | MIC [9] [µg/mL] | MIC [10] [µg/mL] | MIC [11] [µg/mL] | MIC [12] [µg/mL] | MIC [13] [µg/mL]
1 | Cn1nnc(-c2ccc(-c3ccc(N4C[C@H](CO)OC4=O)cc3F)cn2)n1 [TEDIZOLID] | 2 (≈ 5.4 µM) | 1 (≈ 2.7 µM) | 1 (≈ 2.7 µM) | 1 (≈ 2.7 µM) | 2 (≈ 5.4 µM) | 2 (≈ 5.4 µM) | 0.5 (≈ 1.35 µM) | 2 (≈ 5.4 µM) | 0.5 (≈ 1.35 µM) | 0.5 (≈ 1.35 µM) | 2 (≈ 5.4 µM) |  | 
2 | C=C[C@]1(C)C[C@@H](OC(=O)CSCCN(CC)CC)[C@]2(C)[C@H](C)CC[C@]3(CCC(=O)[C@H]32)[C@@H](C)[C@@H]1O [TIAMULIN] | 4 (≈ 8.1 µM) | > 64 | > 64 | 8 (≈ 16.2 µM) | > 64 | 4 (≈ 8.1 µM) | > 64 | > 64 | > 64 | 0.5 (≈ 1.01 µM) | > 64 |  | 
3 | O=C(N[C@H](CO)[C@H](O)c1ccc([N+](=O)[O-])cc1)C(Cl)Cl [CHLORAMPHENICOL] | 8 (≈ 24.8 µM) | > 64 | > 64 | 8 (≈ 24.8 µM) | > 64 | 8 (≈ 24.8 µM) | > 64 | > 64 | > 64 | 8 (≈ 24.8 µM) | > 64 |  | 
4 | CC(=O)NC[C@H]1CN(c2ccc(-c3ccc(CNCc4cnn[nH]4)cc3)c(F)c2)C(=O)O1 [RADEZOLID] | 2 (≈ 4.56 µM) | 4 (≈ 9.12 µM) | 4 (≈ 9.12 µM) | 1 (≈ 2.28 µM) | 8 (≈ 18.2 µM) | 2 (≈ 4.56 µM) | 4 (≈ 9.12 µM) | 8 (≈ 18.2 µM) | 2 (≈ 4.56 µM) | 1 (≈ 2.28 µM) | 8 (≈ 18.2 µM) |  | 
5 | CC(=O)NC[C@H]1CN(c2ccc(N3CCOCC3)c(F)c2)C(=O)O1 [LINEZOLID] | 8 (≈ 23.7 µM) | 32 (≈ 94.9 µM) | 32 (≈ 94.9 µM) |  | 64 (≈ 190 µM) | 8 (≈ 23.7 µM) | 16 (≈ 47.4 µM) | 64 (≈ 190 µM) | 16 (≈ 47.4 µM) |  | 64 (≈ 190 µM) | 8 (≈ 23.7 µM) | 8 (≈ 23.7 µM)
